Measurements as given in PMC3580954 (Biopolymers, 2013).
Where two headings read alike, the source gives them in different places. Residues, ends and D or L forms follow the SMILES beside them. No end group written: not given here.

T1: wt hPrRP receptor (Homo sapiens, UniProt P49683)
T1 sequence (P49683 1-370): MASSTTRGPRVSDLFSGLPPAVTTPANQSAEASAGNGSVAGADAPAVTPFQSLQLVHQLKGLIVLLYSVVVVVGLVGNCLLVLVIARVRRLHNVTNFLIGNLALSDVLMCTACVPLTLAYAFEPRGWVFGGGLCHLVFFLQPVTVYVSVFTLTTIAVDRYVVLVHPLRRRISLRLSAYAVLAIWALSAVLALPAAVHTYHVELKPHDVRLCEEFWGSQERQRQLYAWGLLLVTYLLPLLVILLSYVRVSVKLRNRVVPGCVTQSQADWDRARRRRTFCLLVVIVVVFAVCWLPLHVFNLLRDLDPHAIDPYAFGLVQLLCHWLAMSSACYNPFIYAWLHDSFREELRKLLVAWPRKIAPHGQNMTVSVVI

T2: wt PrRP receptor (Homo sapiens, UniProt P49683)
T2 sequence (P49683 1-370): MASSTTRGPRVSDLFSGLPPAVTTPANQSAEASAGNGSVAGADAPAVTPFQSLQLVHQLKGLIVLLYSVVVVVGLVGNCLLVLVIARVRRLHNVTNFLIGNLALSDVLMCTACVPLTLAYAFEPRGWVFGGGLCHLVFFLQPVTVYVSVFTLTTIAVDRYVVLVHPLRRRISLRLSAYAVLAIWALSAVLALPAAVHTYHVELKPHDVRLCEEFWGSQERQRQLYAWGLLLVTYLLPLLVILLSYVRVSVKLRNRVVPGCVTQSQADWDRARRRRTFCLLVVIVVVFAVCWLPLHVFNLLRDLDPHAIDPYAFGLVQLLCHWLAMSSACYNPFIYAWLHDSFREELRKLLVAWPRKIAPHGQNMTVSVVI

T3: W^2.71A PrRP receptor (Homo sapiens, UniProt P49683, W127A)
T3 sequence (P49683 1-370 W127A): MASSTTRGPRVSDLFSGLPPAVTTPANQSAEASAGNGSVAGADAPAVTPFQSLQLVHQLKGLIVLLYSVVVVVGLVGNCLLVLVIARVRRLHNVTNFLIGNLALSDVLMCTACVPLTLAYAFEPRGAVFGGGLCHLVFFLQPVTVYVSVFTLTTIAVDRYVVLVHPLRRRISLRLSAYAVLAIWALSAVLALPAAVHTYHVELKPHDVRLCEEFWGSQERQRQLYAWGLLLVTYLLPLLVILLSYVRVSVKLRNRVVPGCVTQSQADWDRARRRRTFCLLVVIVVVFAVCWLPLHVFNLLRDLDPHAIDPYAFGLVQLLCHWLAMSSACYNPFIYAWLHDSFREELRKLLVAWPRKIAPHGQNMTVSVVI

T4: Y^2.64A PrRP receptor (Homo sapiens, UniProt P49683, Y120A)
T4 sequence (P49683 1-370 Y120A): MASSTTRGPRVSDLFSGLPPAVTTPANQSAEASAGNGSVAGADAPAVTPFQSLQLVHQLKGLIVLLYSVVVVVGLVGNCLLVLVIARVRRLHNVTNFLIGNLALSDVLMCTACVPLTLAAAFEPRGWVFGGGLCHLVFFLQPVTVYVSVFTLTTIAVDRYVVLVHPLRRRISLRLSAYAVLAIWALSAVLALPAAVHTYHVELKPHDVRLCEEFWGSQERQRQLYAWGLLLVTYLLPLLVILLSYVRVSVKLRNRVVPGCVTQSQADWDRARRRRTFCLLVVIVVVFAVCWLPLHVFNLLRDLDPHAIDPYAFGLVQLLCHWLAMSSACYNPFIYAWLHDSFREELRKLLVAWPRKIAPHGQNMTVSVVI

T5: PrRP receptor (GPR10) (Homo sapiens, UniProt P49683)
T5 chain: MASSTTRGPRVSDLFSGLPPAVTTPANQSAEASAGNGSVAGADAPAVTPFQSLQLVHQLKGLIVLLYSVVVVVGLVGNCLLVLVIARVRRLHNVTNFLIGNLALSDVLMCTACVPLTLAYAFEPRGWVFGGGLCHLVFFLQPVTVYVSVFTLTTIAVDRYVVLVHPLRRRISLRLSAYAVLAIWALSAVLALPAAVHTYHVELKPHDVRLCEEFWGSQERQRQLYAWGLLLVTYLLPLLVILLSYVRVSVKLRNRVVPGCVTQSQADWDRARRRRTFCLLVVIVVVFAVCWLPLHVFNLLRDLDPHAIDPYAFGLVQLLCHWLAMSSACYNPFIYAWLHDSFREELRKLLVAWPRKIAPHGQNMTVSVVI


How the values were obtained:
wt hPrRP receptor = biological target: T1, wt hPrRP receptor; experiment: Signal transduction; type: cell-based; conditions: SD
Method in brief: (§1)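 COS-7 cells were transiently transfected with 0.4 µg plasmid of human PrRP receptor or its site-directed mutant, C-terminally fused to EYFP. One day after transfection and 16 h before stimulation, cells were labelled with 2 µCi/mL [³H]myo-inositol. They were then stimulated with increasing peptide concentrations for 1 h at 37°C in DMEM with 10 mM LiCl, and lysed in 0.1 M NaOH. IP was separated by anion exchange and counted by scintillation. EC50 came from concentration-response curves; runs were in duplicate, repeated ≥2 times.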

wt PrRP receptor = biological target: T2, wt PrRP receptor; experiment: Radioligand displacement; type: binding
Method in brief: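 COS-7 cells (1.5 × 10⁶ seeded) were transiently transfected at 60–70% confluency with 4 µg of EYFP-fused human PrRP receptor DNA. About 24 h later, competition binding was run on intact cells against 1 nM N[propionyl³H]hPrRP20. IC50 came from a one-site competition fit, with triplicates.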

W^2.71A PrRP receptor = biological target: T3, W^2.71A PrRP receptor; experiment: IP accumulation assay, W^2.71A receptor mutant; type: cell-based; conditions: SD
Method in brief: as §1

Y^2.64A PrRP receptor = biological target: T4, Y^2.64A PrRP receptor; experiment: IP accumulation assay, Y^2.64A receptor mutant; type: cell-based; conditions: SD
Method in brief: as §1

PrRP receptor (GPR10) [1] = biological target: T5, PrRP receptor (GPR10); experiment: radioligand displacement on transfected COS-7 cells
PrRP receptor (GPR10) [2] = biological target: T5, PrRP receptor (GPR10); experiment: radioligand binding on transfected COS-7 cells

| EC50 (wt hPrRP receptor) | IC50 (PrRP receptor (GPR10) [1]) | Molecule | also measured |
| --- | --- | --- | --- |
| 49 ± 12 nM |  | CC[C@H](C)[C@H](NC(=O)CNC(=O)[C@H](CCCNC(=N)N)NC(=O)[C@H](CO)NC(=O)[C@H](C)NC(=O)[C@H](Cc1ccc(O)cc1)NC(=O)[C@H](Cc1c[nH]c2ccccc12)NC(=O)[C@H](C)NC(=O)[C@@H]1CCCN1C(=O)[C@H](CC(N)=O)NC(=O)[C@@H](NC(=O)[C@H](CC(=O)O)NC(=O)[C@@H]1CCCN1C(=O)[C@@H](N)[C@@H](C)O)[C@@H](C)CC)C(=O)N[C@@H](C)C(=O)N1CCC[C@H]1C(=O)N[C@H](C(=O)NCC(=O)N[C@@H](CCCNC(=N)N)C(=O)N[C@@H](Cc1ccccc1)C(N)=O)C(C)C [A^15PrRP20] (H-TPDINPAWYASRGIAPVGRF-NH2) | IC50 (wt PrRP receptor; SD): 882 ± 376 nM |
| 20 ± 5 nM |  | CC[C@H](C)[C@H](NC(=O)CNC(=O)[C@H](CCCNC(=N)N)NC(=O)[C@H](CO)NC(=O)[C@H](C)NC(=O)[C@H](Cc1ccc(O)cc1)NC(=O)[C@H](Cc1c[nH]c2ccccc12)NC(=O)[C@H](C)NC(=O)[C@@H]1CCCN1C(=O)[C@H](CC(N)=O)NC(=O)[C@@H](NC(=O)[C@H](CC(=O)O)NC(=O)[C@@H]1CCCN1C(=O)[C@@H](N)[C@@H](C)O)[C@@H](C)CC)C(=O)N[C@@H](CCCNC(=N)N)C(=O)N1CCC[C@H]1C(=O)N[C@H](C(=O)NCC(=O)N[C@@H](CCCNC(=N)N)C(=O)N[C@@H](C)C(N)=O)C(C)C [A^20PrRP20] (H-TPDINPAWYASRGIRPVGRA-NH2) | IC50 (wt PrRP receptor; SD): 870 ± 288 nM |
| 2.3 ± 0.5 nM |  | CC[C@H](C)[C@H](NC(=O)CNC(=O)[C@H](CCCNC(=N)N)NC(=O)[C@H](CO)NC(=O)[C@H](C)NC(=O)[C@H](Cc1ccc(O)cc1)NC(=O)[C@@H](N)Cc1c[nH]c2ccccc12)C(=O)N[C@@H](CCCNC(=N)N)C(=O)N1CCC[C@H]1C(=O)N[C@H](C(=O)NCC(=O)N[C@@H](CCCNC(=N)N)C(=O)N[C@@H](Cc1ccccc1)C(N)=O)C(C)C [PrRP8-20] (H-WYASRGIRPVGRF-NH2) | EC50 (W^2.71A PrRP receptor): 2120 ± 390 nM; EC50 (Y^2.64A PrRP receptor): 434 ± 96 nM |
|  | 1.2 nM | INPAWYASRGIRPVGRF-NH2 [PrRP4-20] |  |

The remaining lines, values behind:

| Molecule | EC50 (wt hPrRP receptor) | IC50 (PrRP receptor (GPR10) [1]) | also measured |
| --- | --- | --- | --- |
| CC[C@H](C)[C@H](NC(=O)CNC(=O)[C@H](CCCNC(=N)N)NC(=O)[C@H](CO)NC(=O)[C@H](C)NC(=O)[C@H](Cc1ccc(O)cc1)NC(=O)[C@H](Cc1c[nH]c2ccccc12)NC(=O)[C@H](C)NC(=O)[C@@H]1CCCN1C(=O)[C@H](CC(N)=O)NC(=O)[C@@H](NC(=O)[C@H](CC(=O)O)NC(=O)[C@@H]1CCCN1C(=O)[C@@H](N)[C@@H](C)O)[C@@H](C)CC)C(=O)N[C@@H](CCCNC(=N)N)C(=O)N1CCC[C@H]1C(=O)N[C@H](C(=O)NCC(=O)N[C@@H](C)C(=O)N[C@@H](Cc1ccccc1)C(N)=O)C(C)C [A^19PrRP20] (H-TPDINPAWYASRGIRPVGAF-NH2) | 1200 ± 231 nM |  | IC50 (wt PrRP receptor): > 10000 nM |
| CC[C@H](C)[C@H](N)C(=O)N[C@@H](CC(N)=O)C(=O)N1CCC[C@H]1C(=O)N[C@@H](C)C(=O)N[C@@H](Cc1c[nH]c2ccccc12)C(=O)N[C@@H](Cc1ccc(O)cc1)C(=O)N[C@@H](C)C(=O)N[C@@H](CO)C(=O)N[C@@H](CCCNC(=N)N)C(=O)NCC(=O)N[C@H](C(=O)N[C@@H](CCCNC(=N)N)C(=O)N1CCC[C@H]1C(=O)N[C@H](C(=O)NCC(=O)N[C@@H](CCCNC(=N)N)C(=O)N[C@@H](Cc1ccccc1)C(N)=O)C(C)C)[C@@H](C)CC [PrRP4-20] (H-INPAWYASRGIRPVGRF-NH2) | 1 ± 0.2 nM |  |  |
| CC[C@H](C)[C@H](N)C(=O)N[C@@H](CCCNC(=N)N)C(=O)N1CCC[C@H]1C(=O)N[C@H](C(=O)NCC(=O)N[C@@H](CCCNC(=N)N)C(=O)N[C@@H](Cc1ccccc1)C(N)=O)C(C)C [PrRP14-20] (H-IRPVGRF-NH2) | 14 ± 2 nM |  |  |
| IRPVGRF-NH2 [PrRP14-20] |  | 430 nM |  |
| {(3H)propionyl}-TPDINPAWYASRGIRPVGRF-NH2 |  |  | Kd (PrRP receptor (GPR10) [2]): 0.58 nM |
| TPDINPAWYASRGIRPVGRF-NH2 |  | 4.1 nM |  |
| WYASRGIRPVGRF-NH2 [PrRP8-20] |  | 7 nM |  |
